A selection: hits, their analogues and other compounds. The true share with any hit is near 2.1%.
MEX-5 binding = C. elegans MEX-5 TCR-2 RNA binding activity. 300,000 compounds, 0.38% hits. Q9XUB2. AID 1832. activity score (negative = inhibition of binding), % at 10 µM. MEX-5/FITC-TCR2 RNA binding, fluorescence polarization; active compounds read low;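 active = inhibition past about -25% in most replicates, and total fluorescence under double the plate's negative control median, limit read from the data; inconclusive = replicates evenly split on the limit, or fluorescence at least double controls; inactive = too little inhibition in most replicates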
Runt-CBFb FRET = inhibitors of human RUNX1 Runt domain binding to CBFb; Q01196+Q13951; Cerulean-Runt/Venus-CBFb FRET ratio 530/480, 1 h; inhibition, % at 20 µM; 220,000 compounds, 0.46% hits; AID 1496;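 active = inhibition over about 50% at 20 µM in the single-dose screen, limit read from the data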
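System: Cerulean-labeled Runt domain protein | Quantity: 100 nM of each labeled protein | Schedule: 1 h compound exposure, room temperature | Detection: Fluorescence energy transfer, 422 nm excitation, 530/480 nm emission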
RanGTP-Impb inh = inhibitors of RanGTP-importin-beta interaction, primary screen, biochemical, FRET, CFP-Ran, YFP-importin-beta, homogeneous. cell-free CFP-Ran/YFP-importin-beta FRET ratio. 300,000 compounds, 1.1% hits. inhibition, % (no concentration beside the values);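 active = more than half of the replicate wells show a fall in the fluorescence ratio signal beyond about 16%, limit read from the data, passing the limit was not always enough; inconclusive = exactly half of the replicate wells pass the set limit; inactive = fewer than half of replicates pass the limit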
Runt-SMMHC FRET = inhibitors of human RUNX1 Runt domain binding to CBFb-SMMHC | Q01196+Q13951 | Cerulean-Runt/Venus-CBFb-SMMHC FRET ratio 530/480, 1 h | inhibition, % at 20 µM | 220,000 compounds, 0.74% hits | AID 1434;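 active = mean inhibition across duplicate retests at 20 µM reaching about 50%, limit read from the data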;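 note: inhibitors lower the FRET ratio by blocking Runt binding to CBFb-SMMHC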
KLK7 zymogen act = activates the human kallikrein-7 zymogen; purified proKLK7, EDANS-DABCYL substrate fluorescence; 100% is mature enzyme control, 0% vehicle; activation, % at 7 µM; 370,000 compounds, 0.9% hits;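 active = activation above the mean of all tested compounds plus 3 SD, computed per campaign excluding outliers beyond control limits, cut at about 13% in these data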
Target sequence (P49862 whole entry, looked up): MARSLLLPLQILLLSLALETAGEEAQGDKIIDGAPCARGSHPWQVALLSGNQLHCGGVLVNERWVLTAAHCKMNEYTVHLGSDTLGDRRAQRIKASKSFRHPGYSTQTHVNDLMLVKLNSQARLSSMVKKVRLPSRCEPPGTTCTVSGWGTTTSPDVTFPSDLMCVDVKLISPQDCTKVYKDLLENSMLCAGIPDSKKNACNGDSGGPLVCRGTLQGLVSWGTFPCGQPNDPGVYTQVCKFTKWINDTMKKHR
Numbers stand for hits; n = inactive; u = inconclusive; x = no result shown.

SMILES | MEX-5 binding | Runt-CBFb FRET | RanGTP-Impb inh | Runt-SMMHC FRET | KLK7 zymogen act
CCOP(=O)(OCC)c1nc(-c2ccc(OC)cc2)oc1N1CCOCC1 | n | n | n | n | n
CCN1CCN(S(=O)(=O)c2ccc(C(=O)Nc3sc4c(c3C(N)=O)CCN(CC)C4)cc2)CC1 | n | x | 58.1 | x | n
COCCn1c(-c2ccc(NC(C)=O)cc2)nc2c1c(=O)[nH]c(=O)n2CC(C)C | n | x | n | x | n
Cc1cccc(NC(=O)Nc2nnc([C@@H]3C[C@H](O)[C@@H](CO)O3)s2)c1 | x | x | x | x | n
CCCOc1ccc2cc(C(=O)NCc3ccccc3)c(=O)oc2c1 | n | x | 59 | x | n
O=C(O)CC1S/C(=N\N=C2\C(=O)Nc3ccccc32)N(c2ccc(O)cc2)C1=O (configuration not stated) | n | x | n | x | n
CCCn1cnc2cc(NCc3cccc(OC)c3)ccc21 | n | n | 23.7 | n | n
Cc1cccc(C(=O)OC(C)C(=O)N2CCN(Cc3ccccc3)CC2)c1 (configuration not stated) | x | x | x | x | n
CCOC(=O)[C@H]1[C@H]2COc3ccc(OC)cc3[C@@H]2N2C(=O)c3ccccc3NC(=O)[C@@]12C | x | x | x | x | n
CN1CCc2c(OCC(=O)NC3CCCCC3)cccc2C1=O | n | x | n | x | n
COc1ccc(S(=O)(=O)N2CCC(c3nc4ccccc4o3)CC2)c(OC)c1 | x | x | x | x | n
NC1=CC(=O)c2cccc3cccc1c23 | -28 | n | n | n | x
Cc1ccc2nc3c(cc(S(=O)(=O)c4ccccc4)c(=N)n3Cc3ccco3)c(=O)n2c1 | n | n | u | 92.3 | n
CCC(=O)[C@@]1(C)[C@H](C)C[C@H]2[C@@H]3CCC4=CC(=O)C=C[C@]4(C)[C@H]3[C@@H](O)C[C@@]21C | x | x | x | x | n
CC(=O)OCC(=O)C1(O)CCC2C3CCC4CC(O)CCC4(C)C3C(=O)CC21C (configuration not stated) | x | x | x | x | n
COC(=O)C[C@H]1CC[C@@H]2[C@@H](COc3ccc(NC(=O)c4ccno4)cc3C(=O)N2C)O1 | x | x | x | x | n
COc1cc2c(cc1OC)CN(Cc1cc(=O)oc3cc(C)c(C)cc13)CC2 | n | n | u | n | n
O=C(OCC(=O)N1CCCc2ccccc21)c1cc(Cl)ccc1O | n | x | n | x | n
CCc1nc(N)c(C#N)c(-c2cccnc2)c1C | n | n | x | n | n
COc1ccc(-c2coc3cc(O)ccc3c2=O)cc1 | n | x | n | x | n
C=C(C)CSc1cc(C)c(C#N)c2nc3ccccc3n12 | n | n | 56 | n | n
OC1CCCN(Cc2ccc3ccc4cccc5ccc2c3c45)C1 (configuration not stated) | n | x | 41 | n | n
CCOc1cc(C2C3=C(CCCC3=O)Nc3ccc4ncccc4c32)ccc1O (configuration not stated) | n | n | 22.0 | n | n
COCc1ccc(C(=O)NC2CCSc3ccccc32)cc1 (configuration not stated) | n | x | n | x | n
Cc1ccc(/C=C2\CCC3=C2OC(N)=C(C#N)C3c2ccc(C)cc2)cc1 (configuration not stated) | n | n | n | n | x
SMILES | MEX-5 binding | Runt-CBFb FRET | RanGTP-Impb inh | Runt-SMMHC FRET | KLK7 zymogen act
Cc1c(C#N)c(NC(=O)CCl)n(Cc2ccc(F)cc2)c1C | n | n | n | n | n
CN(C)c1cccc2c1c(NS(=O)(=O)c1cn(C)cn1)nn2C | -30 | x | n | x | n
CC1(OC(=O)c2ccc(Cl)nc2)C(=O)C=C2C=C(C3CC3)OC=C2C1=O (configuration not stated) | -50.3 | x | n | x | x
O=C(CCSc1nc2ccccc2s1)N/N=C/c1c(O)ccc2ccccc12 | -46 | n | n | n | n
CSc1nc(=S)c2[nH]c(=S)[nH]c2[nH]1 | -99 | n | n | 51 | n
COc1ccc(-n2c3nc4ccccc4nc3c3c(=N)oc(C)nc32)cc1 | n | 65.5 | n | 128.7 | n
CCOC(=O)c1cc2c(=O)n3ccccc3nc2n(Cc2ccco2)c1=NC(=O)c1ccccc1OC | n | 89.0 | 62.1 | 86.3 | n
CC(C)CN(Cc1c(O)ccc2c3c(c(=O)oc12)CCC3)CC(C)C | n | n | n | 100 | n
O=C(N/N=C/c1cc(Cl)cc([N+](=O)[O-])c1O)c1ccc2c(c1)OCO2 | -31 | x | n | x | n
COC(=O)C1C2CC3c4[nH]c5cc(OC)ccc5c4CCN3CC2CC(O)C1OC (configuration not stated) | x | x | x | x | n
COc1ccc2c(c1OC)C(=O)N(c1ccc(C)c(C)c1)C2=O | n | n | 75 | n | n
CCCSc1nnc2nc3c(nn12)c1ccccc1n3C | -35.1 | n | n | n | n
Cc1ccccc1Cn1cc(NC(=O)c2cc3nc(-c4ccco4)cc(C(F)(F)F)n3n2)cn1 | n | n | 30 | n | n
CCCCNc1ccc2c3c(cccc13)C(=O)N(CCCC)C2=O | u | n | n | n | n
CCOc1ccc(S(=O)(=O)n2c([N+](=O)[O-])cnc2C)c(C)c1C | n | x | n | x | n
COc1ccc2oc(=O)c(C(=O)Oc3ccc(NC(C)=O)cc3)cc2c1 | n | n | n | n | 214.9
O=C(CN1C(=O)S/C(=C\c2ccc(F)cc2)C1=O)NC1C=CS(=O)(=O)C1 (configuration not stated) | n | x | 15.5 | x | n
O=C(Cc1ccc(Cl)cc1)Nc1cc(S(=O)(=O)N2CCOCC2)ccc1N1CCCC1 | n | n | n | n | n
O=C(COC(=O)c1cccnc1Cl)NCC1CCCO1 (configuration not stated) | n | n | n | n | n
COCCNC(=O)CCC(=O)NNc1nc2ccccc2c2nc(C)nn12 | -45 | n | n | n | n
CC1(Cc2ccc(F)cc2)C(=O)Nc2ccc(-c3cccnc3)cc21 (configuration not stated) | x | x | x | x | n
Nc1nc(N)n(-c2ccccc2)c(=Nc2ccccc2)n1 | n | x | n | x | n
Nc1c(O)ccc2c1C(=O)c1ccccc1C2=O | -39 | n | n | n | n
CC(=O)c1sc2nc(-c3cccs3)cc(C(F)(F)F)c2c1N | -30.0 | n | n | n | n
O=C(COC(=O)c1ccc(Sc2ncn[nH]2)c([N+](=O)[O-])c1)Nc1ccc(Cl)c(Cl)c1 | x | x | x | x | n
SMILES | MEX-5 binding | Runt-CBFb FRET | RanGTP-Impb inh | Runt-SMMHC FRET | KLK7 zymogen act
O=Cc1coc2c(ccc3ccccc32)c1=O | n | x | 37 | x | x
CCOCCCNC(=S)N1CCCN(c2nc3cc(C)ccc3cc2C#N)CC1 | n | n | n | 76.0 | n
COc1ccc(CCNC(=S)Nc2cccc(C)c2C)cc1 | n | n | 27 | n | n
CNC(=O)c1cc2c(=O)n3cc(C)ccc3nc2n(Cc2ccco2)c1=N | x | 88.1 | x | n | x
CC(=O)c1sc2nc(-c3ccc(C)cc3)c3c(c2c1N)CCCC3 | n | n | 66 | n | n
CC1CCC2(CC1)NC(=O)N(CC(=O)N1CC(C)CC(C)C1)C2=O (configuration not stated) | x | x | x | x | n
CCOc1ccc(NC(=O)CN2C(=O)NC(C)(c3ccc4c(c3)OCCCO4)C2=O)cc1OCC (configuration not stated) | x | x | x | x | n
CCOC(=O)c1c(-c2ccccc2)csc1NC(=O)/C(C#N)=C/c1ccc(OC)c(OC)c1 | -43 | n | n | n | n

Bioassay records as filed in PubChem.
